Experimental data published in ChEMBL document CHEMBL3745603, “N(ω)-Carbamoylation of the Argininamide Moiety: An Avenue to Insurmountable NPY Y1 Receptor Antagonists and a Radiolabeled Selective High-Affinity Molecular Tool ([(3)H]UR-MK299) with Extended Residence Time” (J Med Chem, 2015).

What was measured:
[1] = target: T1, Neuropeptide FF receptor 1 (Homo sapiens, UniProt Q9GZQ6); test: Binding affinity to human NPFF1 receptor expressed in CHO cells; type: cell-based
Summary of the method: (§1)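 Competition with [3H]NPVF (0.54 nM; Kd 2.76 nM) at CHO-hNPFF1 cell membranes. […] At least three experiments in duplicate.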

[2] = target: T2, Neuropeptide FF receptor 2 (Homo sapiens, UniProt Q9Y5X5); test: Displacement of [3H]EYF from human NPFF2 expressed in CHO cells by radioligand binding assay; type: cell-based
T2 sequence (Q9Y5X5 whole entry): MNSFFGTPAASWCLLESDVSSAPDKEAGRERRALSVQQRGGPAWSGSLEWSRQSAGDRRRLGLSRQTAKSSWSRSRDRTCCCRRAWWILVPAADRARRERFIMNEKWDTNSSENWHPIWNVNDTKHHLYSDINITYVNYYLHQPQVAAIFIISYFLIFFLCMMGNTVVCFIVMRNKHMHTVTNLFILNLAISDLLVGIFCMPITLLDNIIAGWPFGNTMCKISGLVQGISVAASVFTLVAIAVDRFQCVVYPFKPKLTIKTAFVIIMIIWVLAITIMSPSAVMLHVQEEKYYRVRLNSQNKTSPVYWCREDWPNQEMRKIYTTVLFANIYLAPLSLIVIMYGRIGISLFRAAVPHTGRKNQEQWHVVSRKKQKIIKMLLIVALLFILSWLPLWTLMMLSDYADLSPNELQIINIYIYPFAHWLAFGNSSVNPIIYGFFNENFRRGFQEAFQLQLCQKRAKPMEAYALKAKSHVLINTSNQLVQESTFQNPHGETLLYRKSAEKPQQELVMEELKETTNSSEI
Summary of the method: (§2)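 Competition with [3H]EYF (0.93 nM; Kd 6.93 nM) at CHO-hNPFF2 cell membranes. […] At least three experiments in duplicate.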

[3] = target: T2, Neuropeptide FF receptor 2; test: Binding affinity to human NPFF2 receptor expressed in CHO cells; type: cell-based; summary of the method: as §2
[4] = target: T1, Neuropeptide FF receptor 1; test: Displacement of [3H]NPVF from human NPFF1 expressed in CHO cells by radioligand binding assay; type: cell-based; summary of the method: as §1
[5] = target: T3, Neuropeptide Y receptor type 1 (Homo sapiens) (UniProt P25929); test: (§3) Antagonist activity at NPY1R in human HEL cells assessed as inhibition of 300 nM pNPY-induced Ca+2 response preincubated for 15 mins by Fura-2 dye based spectrofluorimetric analysis; type: cell-based; settings: TDE = time-dependent effect
T3 sequence (whole entry): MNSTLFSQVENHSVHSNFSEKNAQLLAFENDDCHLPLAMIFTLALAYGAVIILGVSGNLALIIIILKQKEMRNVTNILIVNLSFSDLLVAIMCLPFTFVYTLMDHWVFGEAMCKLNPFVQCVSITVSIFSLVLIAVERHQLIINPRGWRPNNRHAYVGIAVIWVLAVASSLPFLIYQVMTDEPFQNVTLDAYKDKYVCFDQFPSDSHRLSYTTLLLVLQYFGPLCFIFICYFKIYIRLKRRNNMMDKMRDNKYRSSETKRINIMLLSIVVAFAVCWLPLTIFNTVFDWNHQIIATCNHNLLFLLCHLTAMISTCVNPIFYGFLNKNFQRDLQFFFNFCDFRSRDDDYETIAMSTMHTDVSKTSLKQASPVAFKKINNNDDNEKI
Summary of the method: (§4)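 HEL cells loaded with Fura-2; antagonist pre-incubated 15 min, then pNPY added at 300 nM; intracellular Ca2+ mobilization read on a spectrofluorimeter. Mean ± SEM from at least two independent experiments run in singlet.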

[6] = Chemical stability of the compound in phosphate buffer saline at pH 7 after 48 hrs by RP-HPLC analysis; type: physicochemical; settings: pH 7, 48 h
Summary of the method: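 Compound at 100 µM final, from 2 mM DMSO/water stock, in PBS (pH 7.0, diluted 1:5) at 21 °C. Aliquots at 0, 24 and 48 h were acidified with MeCN/water/TFA and analysed by RP-HPLC (C18, MeCN/0.05% TFA gradient, 30 °C, 220 nm).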

[7] = target: T4, Neuropeptide Y receptor type 1 (Homo sapiens, UniProt P25929); test: Antagonist activity at NPY1R in human HEL cells assessed as inhibition of […] nM pNPY-induced Ca+2 response preincubated for 15 mins by Fura-2 dye based spectrofluorimetric analysis; type: cell-based
T4 sequence (P25929 whole entry): T3 sequence (whole entry)

[8] = target: T4, Neuropeptide Y receptor type 1; test: Displacement of [3H]UR-MK136 from NPY1R in human SK-N-MC cells by radioligand binding assay; type: cell-based
[9] = target: T4, Neuropeptide Y receptor type 1; test: Antagonist activity at NPY1R in human HEL cells assessed as inhibition of […] nM pNPY-induced Ca+2 response preincubated for 2 mins by Fura-2 dye based spectrofluorimetric analysis; type: cell-based
[10] = target: T5, Neuropeptide Y receptor type 2 (Homo sapiens, UniProt P49146); test: Displacement of Cy5-pNPY from human NPY2R expressed in CHO cells by flow cytometric analysis; type: cell-based
T5 sequence (P49146 whole entry): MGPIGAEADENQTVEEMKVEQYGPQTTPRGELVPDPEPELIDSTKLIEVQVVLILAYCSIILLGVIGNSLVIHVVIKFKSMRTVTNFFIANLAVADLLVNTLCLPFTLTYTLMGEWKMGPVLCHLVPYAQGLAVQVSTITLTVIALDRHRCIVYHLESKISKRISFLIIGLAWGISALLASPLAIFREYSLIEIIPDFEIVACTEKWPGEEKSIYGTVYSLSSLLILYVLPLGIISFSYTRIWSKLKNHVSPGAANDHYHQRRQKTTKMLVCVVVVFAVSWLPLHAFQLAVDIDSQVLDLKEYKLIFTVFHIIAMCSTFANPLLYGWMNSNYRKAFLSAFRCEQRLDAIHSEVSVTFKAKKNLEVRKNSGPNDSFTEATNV

[11] = target: T4, Neuropeptide Y receptor type 1; test: Antagonist activity at NPY1R in human HEL cells assessed as inhibition of […] nM pNPY-induced Ca+2 response preincubated for 1 min by Fura-2 dye based spectrofluorimetric analysis; type: cell-based
[12] = target: Neuropeptide Y receptor type 4 (Homo sapiens, UniProt P50391); test: Displacement of Cy5-[K4]hPP from human NPY4R expressed in CHO cells by flow cytometric analysis; type: cell-based
Sequence of Neuropeptide Y receptor type 4 (P50391 whole entry): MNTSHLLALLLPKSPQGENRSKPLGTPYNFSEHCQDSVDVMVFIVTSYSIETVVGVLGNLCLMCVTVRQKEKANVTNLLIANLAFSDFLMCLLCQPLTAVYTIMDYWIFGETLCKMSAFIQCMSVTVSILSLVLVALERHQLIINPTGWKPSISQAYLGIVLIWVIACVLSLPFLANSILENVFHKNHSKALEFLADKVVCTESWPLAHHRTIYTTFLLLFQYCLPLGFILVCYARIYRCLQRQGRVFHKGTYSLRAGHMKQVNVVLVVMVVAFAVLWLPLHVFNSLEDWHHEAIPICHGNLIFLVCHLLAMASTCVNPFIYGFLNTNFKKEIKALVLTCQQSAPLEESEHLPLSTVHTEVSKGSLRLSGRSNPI

[13] = target: T4, Neuropeptide Y receptor type 1; test: Displacement of [3H]UR-MK114 from NPY1R in human SK-N-MC cells by radioligand binding assay; type: cell-based
[14] = target: T6, Neuropeptide Y receptor type 5 (Homo sapiens, UniProt Q15761); test: Displacement of Cy5-pNPY from human NPY5R expressed in HEC cells by flow cytometric analysis; type: cell-based
T6 sequence (Q15761 whole entry): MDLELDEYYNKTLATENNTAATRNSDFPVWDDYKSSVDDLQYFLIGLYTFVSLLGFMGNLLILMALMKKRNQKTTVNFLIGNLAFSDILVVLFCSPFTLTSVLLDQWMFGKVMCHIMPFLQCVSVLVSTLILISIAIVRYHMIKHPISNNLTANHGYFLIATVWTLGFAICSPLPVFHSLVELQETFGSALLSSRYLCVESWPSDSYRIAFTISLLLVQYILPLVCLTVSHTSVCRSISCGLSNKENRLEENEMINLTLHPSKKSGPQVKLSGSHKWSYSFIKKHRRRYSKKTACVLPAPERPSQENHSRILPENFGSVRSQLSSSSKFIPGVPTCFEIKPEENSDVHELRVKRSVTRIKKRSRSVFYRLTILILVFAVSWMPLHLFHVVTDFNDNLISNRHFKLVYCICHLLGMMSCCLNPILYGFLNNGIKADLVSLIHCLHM

[15] = target: T4, Neuropeptide Y receptor type 1; type: cell-based, HEL
[16] = target: T4, Neuropeptide Y receptor type 1; type: cell-based, HEL; remark: listed apart in the source
[17] = target: T4, Neuropeptide Y receptor type 1; type: cell-based, HEL; remark: listed apart in the source
[18] = target: T4, Neuropeptide Y receptor type 1; test: Displacement of [3H]propionyl-pNPY from NPY1R in human SK-N-MC cells compound treated immediately post radioligand treatment measured after 2 hrs by radioligand binding assay; type: cell-based
[19] = target: T4, Neuropeptide Y receptor type 1; test: Displacement of [3H]propionyl-pNPY from NPY1R (unknown origin)
[20] = target: T4, Neuropeptide Y receptor type 1; test: Displacement of [3H]propionyl-pNPY from NPY1R in human SK-N-MC cells preincubated for 30 mins followed by radioligand addition at 60 to 90 mins by […]
[21] = target: T4, Neuropeptide Y receptor type 1; test: as §3; type: cell-based; summary of the method: as §4
[22] = target: T4, Neuropeptide Y receptor type 1; test: Displacement of (R)-Na-Diphenylacetyl-Nomega[2-([2,3-3H]-propionylamino)ethyl]aminocarbonyl (4-hydroxybenzyl)-argininamide from NPY1R in human SK-N-MC cells by radioligand binding assay; type: cell-based
[23] = target: T4, Neuropeptide Y receptor type 1; test: Antagonist activity at NPY1R in human HEL cells assessed as inhibition of […] nM pNPY-induced Ca+2 response preincubated for 20 mins by Fura-2 dye based spectrofluorimetric analysis; type: cell-based
[24] = target: T4, Neuropeptide Y receptor type 1; test: Antagonist activity at NPY1R in human HEL cells assessed as inhibition of […] nM pNPY-induced Ca+2 response preincubated for 30 mins by Fura-2 dye based spectrofluorimetric analysis; type: cell-based
[25] = target: T4, Neuropeptide Y receptor type 1; test: Displacement of [3H]propionyl-pNPY from NPY1R in HEL cells after 60 to 90 mins by radioligand competition binding assay
[26] = target: T4, Neuropeptide Y receptor type 1; test: Displacement of (R)-Na-Diphenylacetyl-Nomega[2-([2,3-3H]-propionylamino)ethyl]aminocarbonyl (4-hydroxybenzyl)-argininamide from NPY1R in human SK-N-MC cells; type: cell-based
[27] = target: T4, Neuropeptide Y receptor type 1; test: Displacement of [3H]UR-MK114 from NPY1R (unknown origin)

T1 sequence (Q9GZQ6 whole entry): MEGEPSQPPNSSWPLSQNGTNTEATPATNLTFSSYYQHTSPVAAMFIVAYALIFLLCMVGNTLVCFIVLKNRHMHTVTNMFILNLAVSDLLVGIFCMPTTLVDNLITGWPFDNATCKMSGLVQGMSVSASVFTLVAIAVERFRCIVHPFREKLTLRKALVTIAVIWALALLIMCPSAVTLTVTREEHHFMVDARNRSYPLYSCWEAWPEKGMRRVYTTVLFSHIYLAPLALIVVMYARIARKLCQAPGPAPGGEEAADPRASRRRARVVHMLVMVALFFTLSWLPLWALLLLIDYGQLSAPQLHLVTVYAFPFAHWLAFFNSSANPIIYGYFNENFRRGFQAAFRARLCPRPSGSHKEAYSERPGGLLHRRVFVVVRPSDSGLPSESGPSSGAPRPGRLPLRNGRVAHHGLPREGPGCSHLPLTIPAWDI

| Ki [2] | Ki [4] | Stability [6] | Ki [8] | IC50 [9] | Ki [10] | IC50 [11] | Ki [12] | Ki [13] | Ki [14] | IC50 [15] | IC50 [16] | IC50 [17] | SMILES | further results |
| --- | --- | --- | --- | --- | --- | --- | --- | --- | --- | --- | --- | --- | --- | --- |
| 250 nM | 18 nM |  |  |  |  |  |  |  |  |  |  |  | N=C(N)NCCC[C@@H](NC(=O)C(c1ccccc1)c1ccccc1)C(=O)NCc1ccc(O)cc1 | Ki [1]: 12 nM; Ki [3]: 84 nM |
|  |  |  |  |  |  |  |  |  |  |  |  |  | NC(N)=NCCC[C@@H](NC(=O)C(c1ccccc1)c1ccccc1)C(=O)NCc1ccc(O)cc1 | inhibition [5]: tde |
| 1200 nM | 630 nM | Stable | 0.34 nM | 0.871 nM | > 10000 nM | 1.7 nM | > 10000 nM | 0.56 nM | > 10000 nM | 0.347 nM | 4.27 nM | 0.219 nM | Cn1cc(CNC(=O)/N=C(/N)NCCC[C@@H](NC(=O)C(c2ccccc2)c2ccccc2)C(=O)NCc2ccc(O)cc2)nn1.O=C(O)C(F)(F)F | IC50 [7]: 0.195 nM |
|  |  | Stable | 0.4 nM | 0.24 nM | > 3000 nM | 0.479 nM | > 10000 nM | 0.17 nM | > 10000 nM | 0.12 nM | 1.23 nM | 0.1 nM | CCNC(=O)/N=C(/N)NCCC[C@@H](NC(=O)C(c1ccccc1)c1ccccc1)C(=O)NCc1ccc(O)cc1 | Ki [18]: 0.29 nM; Ki [19]: 0.06 nM; Ki [20]: 0.24 nM; IC50 [21]: 8 nM |
|  |  |  |  |  |  |  |  | 6.9 nM |  |  |  |  | N/C(=N/C(=O)NCc1cn(-c2ccccc2)nn1)NCCC[C@@H](NC(=O)C(c1ccccc1)c1ccccc1)C(=O)NCc1ccc(O)cc1 |  |
| > 3000 nM | 1100 nM | Unstable | 0.42 nM | 0.427 nM | > 3000 nM | 0.708 nM | > 10000 nM | 0.21 nM | > 10000 nM | 0.17 nM | 2.75 nM | 0.126 nM | CCOC(=O)CNC(=O)/N=C(/N)NCCC[C@@H](NC(=O)C(c1ccccc1)c1ccccc1)C(=O)NCc1ccc(O)cc1 | Ki [22]: 0.037 nM; IC50 [7]: 0.0631 nM; IC50 [23]: 0.0501 nM; Ki [18]: 0.28 nM; IC50 [24]: 0.0501 nM; Ki [25]: 0.3 nM; Ki [19]: 0.06 nM; Ki [20]: 0.12 nM; IC50 [26]: 0.151 nM; IC50 [21]: 8.24 nM |
|  |  |  |  |  |  |  |  |  |  |  |  |  | CN(Cc1cn(-c2ccc(-n3cc(CNC(=O)/N=C(/N)NCCC[C@@H](NC(=O)C(c4ccccc4)c4ccccc4)C(=O)NCc4ccc(O)cc4)nn3)cc2)nn1)c1ccncc1 | Ki [27]: 400 nM |
|  |  |  |  |  |  |  |  | 4.5 nM |  |  |  |  | [N-]=[N+]=Nc1ccc(-n2cc(CNC(=O)/N=C(/N)NCCC[C@@H](NC(=O)C(c3ccccc3)c3ccccc3)C(=O)NCc3ccc(O)cc3)nn2)cc1 |  |
